Data published in ChEMBL document CHEMBL3867436, “Chemistry of Renieramycins. 15. Synthesis of 22-O-Ester Derivatives of Jorunnamycin A and Their Cytotoxicity against Non-Small-Cell Lung Cancer Cells” (J Nat Prod, 2016).

Tests used:
[1] = Cytotoxicity against human NCI-H292 cells assessed as decrease in cell viability after 72 hrs by MTT assay; assay type: functional, cell-based; settings: NCI-H292, 72 h
Procedure, shortened: (§1)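 Human NSCLC lines (ATCC) seeded at 2 × 10^3 cells/well, adhered overnight, then exposed 72 h to at least five concentrations of analogue in RPMI with ≤0.2% DMSO. MTT 0.5 mg/mL added for 4 h, formazan dissolved in DMSO, absorbance read at 570 nm. Viability relative to untreated cells. IC50 per experiment averaged over three independent triplicate runs on different days (mean ± SD). Cisplatin positive control.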

[2] = Cytotoxicity against human NCI-H460 cells assessed as decrease in cell viability after 72 hrs by MTT assay; assay type: functional, cell-based; settings: NCI-H460, 72 h; procedure, shortened: as §1

Row | Structure (SMILES) | IC50 [1] [nM] | IC50 [2] [nM]
1 | COC1=C(C)C(=O)C2=C(C1=O)[C@H]1[C@@H]3CC4=C(C(=O)C(OC)=C(C)C4=O)[C@H](COC(=O)c4ccc(F)cc4)N3[C@@H](C#N)[C@H](C2)N1C | 56 | 22
2 | COC1=C(C)C(=O)C2=C(C1=O)[C@H]1[C@@H]3CC4=C(C(=O)C(OC)=C(C)C4=O)[C@H](COC(=O)/C=C/c4ccccc4Cl)N3[C@@H](C#N)[C@H](C2)N1C | 25 | 9
3 | COC1=C(C)C(=O)C2=C(C1=O)[C@H]1[C@@H]3CC4=C(C(=O)C(OC)=C(C)C4=O)[C@H](COC(=O)/C=C/c4ccncc4)N3[C@@H](C#N)[C@H](C2)N1C | 20 | 20
4 | COC1=C(C)C(=O)C2=C(C1=O)[C@H]1[C@@H]3CC4=C(C(=O)C(OC)=C(C)C4=O)[C@H](COC(=O)/C=C/c4ccc(F)cc4)N3[C@@H](C#N)[C@H](C2)N1C | 44 | 12
5 | COC1=C(C)C(=O)C2=C(C1=O)[C@H]1[C@@H]3CC4=C(C(=O)C(OC)=C(C)C4=O)[C@H](COC(=O)c4ccccn4)N3[C@@H](C#N)[C@H](C2)N1C | 3.7 | 2.2
6 | COC1=C(C)C(=O)C2=C(C1=O)[C@H]1[C@@H]3CC4=C(C(=O)C(OC)=C(C)C4=O)[C@H](COC(=O)CC(F)(F)F)N3[C@@H](C#N)[C@H](C2)N1C | 570 | 320
7 | COC1=C(C)C(=O)C2=C(C1=O)[C@H]1[C@@H]3CC4=C(C(=O)C(OC)=C(C)C4=O)[C@H](COC(=O)c4ccccc4F)N3[C@@H](C#N)[C@H](C2)N1C | 30 | 10
8 | COC1=C(C)C(=O)C2=C(C1=O)[C@H]1[C@@H]3CC4=C(C(=O)C(OC)=C(C)C4=O)[C@H](COC(=O)c4cccc(F)c4)N3[C@@H](C#N)[C@H](C2)N1C | 18 | 11
9 | COC1=C(C)C(=O)C2=C(C1=O)[C@H]1[C@@H]3CC4=C(C(=O)C(OC)=C(C)C4=O)[C@H](COC(=O)c4ccccc4C(F)(F)F)N3[C@@H](C#N)[C@H](C2)N1C | 51 | 22
10 | COC1=C(C)C(=O)C2=C(C1=O)[C@H]1[C@@H]3CC4=C(C(=O)C(OC)=C(C)C4=O)[C@H](COC(=O)/C=C/c4ccc([N+](=O)[O-])cc4)N3[C@@H](C#N)[C@H](C2)N1C | 22 | 14
11 | COC1=C(C)C(=O)C2=C(C1=O)[C@H]1[C@@H]3CC4=C(C(=O)C(OC)=C(C)C4=O)[C@H](COC(=O)c4ccncc4)N3[C@@H](C#N)[C@H](C2)N1C | 1.1 | 1.6
12 | COC1=C(C)C(=O)C2=C(C1=O)[C@H]1[C@@H]3CC4=C(C(=O)C(OC)=C(C)C4=O)[C@H](COC(=O)/C=C/c4ccccc4)N3[C@@H](C#N)[C@H](C2)N1C | 19 | 18
13 | COC1=C(C)C(=O)C2=C(C1=O)[C@H]1[C@@H]3CC4=C(C(=O)C(OC)=C(C)C4=O)[C@H](CO)N3[C@@H](C#N)[C@H](C2)N1C | 220 | 160
14 | COC1=C(C)C(=O)C2=C(C1=O)[C@H]1[C@@H]3CC4=C(C(=O)C(OC)=C(C)C4=O)[C@H](COC(=O)/C=C/c4cccnc4)N3[C@@H](C#N)[C@H](C2)N1C | 4.9 | 2.8
15 | COC1=C(C)C(=O)C2=C(C1=O)[C@H]1[C@@H]3CC4=C(C(=O)C(OC)=C(C)C4=O)[C@H](COC(=O)c4ccc(C(F)(F)F)cc4)N3[C@@H](C#N)[C@H](C2)N1C | 60 | 24
16 | COC1=C(C)C(=O)C2=C(C1=O)[C@H]1[C@@H]3CC4=C(C(=O)C(OC)=C(C)C4=O)[C@H](COC(=O)/C=C/c4cccc(F)c4)N3[C@@H](C#N)[C@H](C2)N1C | 11 | 9.8
17 | COC1=C(C)C(=O)C2=C(C1=O)[C@H]1[C@@H]3CC4=C(C(=O)C(OC)=C(C)C4=O)[C@H](COC(=O)/C=C/c4c(F)c(F)c(F)c(F)c4F)N3[C@@H](C#N)[C@H](C2)N1C | 21 | 69
18 | COC1=C(C)C(=O)C2=C(C1=O)[C@H]1[C@@H]3CC4=C(C(=O)C(OC)=C(C)C4=O)[C@H](COC(=O)c4cccnc4)N3[C@@H](C#N)[C@H](C2)N1C | 6.4 | 6
19 | C/C=C(/C)C(=O)OC[C@H]1C2=C(C[C@H]3[C@H]4C5=C(C[C@@H]([C@H](C#N)N13)N4C)C(=O)C(C)=C(OC)C5=O)C(=O)C(C)=C(OC)C2=O [RENIERAMYCIN M] | 23 | 8.3
20 | COC1=C(C)C(=O)C2=C(C1=O)[C@H]1[C@@H]3CC4=C(C(=O)C(OC)=C(C)C4=O)[C@H](COC(=O)c4cccc(C(F)(F)F)c4)N3[C@@H](C#N)[C@H](C2)N1C | 49 | 30
